For series [1], the target named is T1, CYP1B1 (Homo sapiens, UniProt Q16678).
T1 sequence (Q16678 whole entry): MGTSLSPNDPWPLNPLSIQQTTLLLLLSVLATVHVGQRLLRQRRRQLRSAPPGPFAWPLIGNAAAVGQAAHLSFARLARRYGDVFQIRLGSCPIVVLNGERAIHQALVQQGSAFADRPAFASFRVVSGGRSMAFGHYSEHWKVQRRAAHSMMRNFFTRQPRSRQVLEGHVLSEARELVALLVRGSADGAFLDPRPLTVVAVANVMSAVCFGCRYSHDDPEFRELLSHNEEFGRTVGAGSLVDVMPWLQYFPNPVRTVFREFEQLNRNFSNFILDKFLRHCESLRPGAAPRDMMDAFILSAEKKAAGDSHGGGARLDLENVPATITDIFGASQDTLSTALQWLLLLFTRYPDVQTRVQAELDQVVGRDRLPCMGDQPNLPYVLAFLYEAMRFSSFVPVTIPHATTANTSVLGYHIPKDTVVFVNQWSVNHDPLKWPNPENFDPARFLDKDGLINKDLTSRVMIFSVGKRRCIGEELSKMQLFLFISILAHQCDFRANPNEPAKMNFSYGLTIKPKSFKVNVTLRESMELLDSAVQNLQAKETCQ
Kind of series: Inhibition of recombinant human CYP1B1 expressed in baker's yeast-derived microsomes (Sacchrosomes) at 10 uM using 7-ethoxyresorufin substrate by EROD assay relative to control. In kind it is ADME. Conditions: probe 7-ethoxyresorufin. The method, boiled down:
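Yeast microsomes carrying recombinant CYP (Sacchrosomes). […] Substrates per isoform are 7-ethoxyresorufin, 3-cyano-7-ethoxycoumarin, EOMCC or dibenzylfluorescein, read as endpoint fluorescence. Background from compound-only wells without enzyme is subtracted. Independent triplicate runs; α-naphthoflavone positive control.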

The target in series [2] is T2, Cytochrome P450 1A1 (Homo sapiens, UniProt P04798).
T2 sequence (P04798 whole entry): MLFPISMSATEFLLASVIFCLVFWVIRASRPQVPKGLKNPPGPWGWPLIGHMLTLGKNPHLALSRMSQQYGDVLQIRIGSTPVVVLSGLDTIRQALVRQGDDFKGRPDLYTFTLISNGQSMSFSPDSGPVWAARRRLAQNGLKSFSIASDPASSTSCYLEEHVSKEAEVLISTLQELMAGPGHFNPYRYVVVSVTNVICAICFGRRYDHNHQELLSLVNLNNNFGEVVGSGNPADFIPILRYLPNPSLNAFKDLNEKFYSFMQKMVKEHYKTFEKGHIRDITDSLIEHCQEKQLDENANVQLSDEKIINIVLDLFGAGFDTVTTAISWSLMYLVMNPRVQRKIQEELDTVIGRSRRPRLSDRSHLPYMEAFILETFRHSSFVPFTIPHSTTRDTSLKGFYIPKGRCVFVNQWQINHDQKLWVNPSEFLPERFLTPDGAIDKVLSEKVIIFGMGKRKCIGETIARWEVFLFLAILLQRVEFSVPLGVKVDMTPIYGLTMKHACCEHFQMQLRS
In words: Inhibition of human recombinant CYP1A1 expressed in HEK293 cells using 7-ethoxyresorufin substrate preincubated for 30 mins followed by substrate addition and measured after 60 mins by fluorescence assay relative to control. The format is cell-based. The method, boiled down: (§1)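 HEK293 cells adapted to suspension and transiently transfected with pcDNA3.1 plasmids carrying the individual CYP; 100×10^3 cells per well in triplicate. […] Fluorogenic substrate is then added at 5 μM and fluorescence read for 60 min.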

Series [3] has as its target T3, Cytochrome P450 1A2 (Homo sapiens, UniProt P05177).
T3 sequence (P05177 whole entry): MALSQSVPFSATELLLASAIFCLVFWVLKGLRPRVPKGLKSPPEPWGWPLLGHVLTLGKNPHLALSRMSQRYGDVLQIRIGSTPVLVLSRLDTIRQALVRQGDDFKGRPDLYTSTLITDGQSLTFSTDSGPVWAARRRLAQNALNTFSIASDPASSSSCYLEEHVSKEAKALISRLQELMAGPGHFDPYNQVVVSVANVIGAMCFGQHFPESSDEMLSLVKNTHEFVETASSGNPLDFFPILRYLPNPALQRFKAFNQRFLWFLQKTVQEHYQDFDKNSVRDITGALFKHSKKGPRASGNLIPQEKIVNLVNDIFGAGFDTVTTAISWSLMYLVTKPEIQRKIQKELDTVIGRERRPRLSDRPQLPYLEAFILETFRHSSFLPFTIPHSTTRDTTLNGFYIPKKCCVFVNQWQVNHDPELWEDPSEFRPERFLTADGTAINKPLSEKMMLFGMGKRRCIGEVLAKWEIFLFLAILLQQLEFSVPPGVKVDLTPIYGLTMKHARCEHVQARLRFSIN
Kind of series: Inhibition of human recombinant CYP1A2 expressed in HEK293 cells using 3-cyano-7-ethoxycoumarin substrate preincubated for 30 mins followed by substrate addition and measured after 60 mins by fluorescence assay relative to control. In kind it is ADME, cell-based. The gist of the method: as §1

Series [4] concerns the target T4, Cytochrome P450 1B1 (Homo sapiens, UniProt Q16678).
T4 sequence (Q16678 whole entry): T1 sequence (Q16678 whole entry)
Kind of series: Inhibition of human recombinant CYP1B1 expressed in HEK293 cells using 7-ethoxyresorufin substrate substrate preincubated for 30 mins followed by substrate addition and measured after 60 mins by fluorescence assay relative to control. In kind it is ADME, cell-based. The gist of the method:
as §1

Molecules are shown by their SMILES.

As usually defined, the inhibition is the relative decrease from the control value, in per cent. Broadly, the IC50 is the concentration needed to halve the response being measured. Usually Ki stands for the equilibrium dissociation constant of an inhibitor or competing ligand from its target. Take `COc1c2ccoc2c(OC)c2oc(=O)ccc12` [ISOPIMPINELLIN]: the inhibition at 10 µM in series [1] is 55%. The figures for the IC50 in series [2], in series [3] and in series [4] were 20 nM, 40 nM and 6380 nM, respectively. Further, the inhibitory constant (Ki) is 12 nM in series [2] and 28 nM in series [3].

For the compound `COc1c2ccoc2cc2oc(=O)ccc12` [BERGAPTEN], the inhibition at 10 µM in series [1] was determined as 20%. The results for the IC50 in series [2], in series [3] and in series [4] were 80 nM, 90 nM and 15300 nM, respectively. The inhibition constant Ki in series [2] and in series [3] was 60 nM throughout.
